According to ChEMBL document CHEMBL4390639, “Design, Synthesis, and Biological Evaluation of Novel Allosteric Protein Disulfide Isomerase Inhibitors” (J Med Chem, 2019):
pIC50, pKd: −log10 of the molar value. Activity calls are given as the source filed them. The calls are words filed in the database; no cut-off is given here.

Assays:
[1] = biological target: T1, Protein disulfide-isomerase (Homo sapiens, UniProt P07237); experiment: Inhibition of recombinant human N-terminal His-tagged PDI expressed in Escherichia coli BL21 (DE3) pLysS assessed as reduction in enzyme-mediated bovine insulin aggregation
Target sequence in this assay (P07237 whole entry): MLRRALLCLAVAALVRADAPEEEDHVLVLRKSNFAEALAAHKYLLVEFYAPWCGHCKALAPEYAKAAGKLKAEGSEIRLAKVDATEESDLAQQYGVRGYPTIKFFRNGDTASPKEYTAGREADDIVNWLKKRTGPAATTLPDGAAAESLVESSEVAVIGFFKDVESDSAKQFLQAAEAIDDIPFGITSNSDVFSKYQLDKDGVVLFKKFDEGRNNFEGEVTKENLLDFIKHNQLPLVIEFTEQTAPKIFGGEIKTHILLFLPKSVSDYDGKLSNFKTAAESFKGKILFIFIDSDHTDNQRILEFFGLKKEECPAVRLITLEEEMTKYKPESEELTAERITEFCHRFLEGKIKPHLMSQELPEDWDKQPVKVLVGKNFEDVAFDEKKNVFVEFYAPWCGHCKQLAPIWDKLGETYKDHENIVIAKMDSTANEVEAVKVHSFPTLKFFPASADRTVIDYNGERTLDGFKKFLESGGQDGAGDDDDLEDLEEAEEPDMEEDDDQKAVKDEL

U-87 MG [2] = experiment: Cytotoxicity against human U87MG cells assessed as inhibition of cell growth measured after 72 hrs by MTT assay; type: functional, cell-based, U-87MG ATCC; conditions: Homo sapiens, U-87 MG, 72 h; read-out: IC50
How it was run: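 A172 and NU04 cells were seeded at 4000 cells/well and U87MG at 5000 cells/well, incubated overnight at 37 °C, 5% CO2, then exposed to compound or vehicle for 72 h. MTT (3 mg/mL) was added for 4 h, formazan was dissolved in DMSO, and absorbance was read at 570 nm. IC50 came from nonlinear regression; mean ± SD of at least three experiments.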

[3] = biological target: T1, Protein disulfide-isomerase; experiment: Binding affinity to recombinant human N-terminal His-tagged PDI expressed in Escherichia coli BL21 (DE3) pLysS assessed as change in melting temperature at 100 uM by ROX dye based thermal shift assay
How it was run: (§1)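 Purified wild-type, C53S/C397S or H256A PDI at 0.5 mg/mL in 50 mM Tris, pH 7.0, with or without 100 μM compound, was mixed with ROX dye in a 20 µL well. DMSO (5% in buffer) was the control. Samples were heated 25–99 °C at 1 °C/min, and the Boltzmann melting temperature shift versus DMSO was reported. Mean ± SD of three experiments.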
Target sequence in this assay (P07237 18-508 limits assumed): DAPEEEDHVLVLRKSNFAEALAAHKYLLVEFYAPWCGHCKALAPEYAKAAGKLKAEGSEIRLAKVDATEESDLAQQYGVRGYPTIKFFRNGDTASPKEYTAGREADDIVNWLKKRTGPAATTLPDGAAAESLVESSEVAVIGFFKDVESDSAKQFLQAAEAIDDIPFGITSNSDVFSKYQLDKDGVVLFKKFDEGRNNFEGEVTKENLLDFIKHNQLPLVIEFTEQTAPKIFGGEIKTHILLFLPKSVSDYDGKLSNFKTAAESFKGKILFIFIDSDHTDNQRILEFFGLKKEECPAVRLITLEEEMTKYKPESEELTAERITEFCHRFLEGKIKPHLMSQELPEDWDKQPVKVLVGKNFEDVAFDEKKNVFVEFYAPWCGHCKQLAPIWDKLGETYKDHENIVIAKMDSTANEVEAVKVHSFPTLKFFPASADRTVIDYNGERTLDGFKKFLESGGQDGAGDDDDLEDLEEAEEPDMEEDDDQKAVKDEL

[4] = biological target: T1, Protein disulfide-isomerase; experiment: Binding affinity to recombinant human N-terminal His-tagged PDI expressed in Escherichia coli BL21 (DE3) pLysS assessed as increase in melting temperature by ROX dye based thermal shift assay; how it was run: as §1
Target sequence in this assay (P07237 18-508 limits assumed): as above

[5] = test system: Protein disulfide-isomerase (Homo sapiens), P07237 [H256A]; experiment: Binding affinity to recombinant human N-terminal His-tagged PDI H256A mutant expressed in Escherichia coli BL21 (DE3) pLysS assessed as change in melting temperature at 100 uM by ROX dye based thermal shift assay; how it was run: as §1
[6] = biological target: T1, Protein disulfide-isomerase; experiment: Binding affinity to recombinant human N-terminal His-tagged PDI expressed in Escherichia coli BL21 (DE3) pLysS by isothermal titration calorimetry
Target sequence in this assay (P07237 whole entry): as the sequence (P07237 whole entry) above

[7] = biological target: Eukaryotic translation initiation factor 2 subunit 1 (Homo sapiens) (UniProt P05198); experiment: Induction of EIF2alpha phosphorylation in human U87MG cells at 20 uM measured after 2 hrs by Western blot analysis; type: cell-based
How it was run: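 eIF2α phosphorylation in U87MG cells after 2 h with 1 µM PACMA31 or 20 µM analogues; tunicamycin 10 µg/mL as comparator. Lysates (Tris/NaCl/Triton/SDS, sonicated) quantified by BCA; 30 µg protein separated on 10% gels, blotted to PVDF, probed for phospho-eIF2α, detected by fluorescence.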

U-87 MG [8] = experiment: Induction of endoplasmic reticulum stress in human U87MG cells assessed as increase in GRP78 expression at 20 uM measured after 24 hrs by Western blot analysis; type: functional, cell-based; conditions: U-87MG ATCC
How it was run: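 ER-stress immunoblot: 0.5 x 10^6 U87MG cells/well treated for 24 h with 20 µM analogues, 1 µM PACMA31 or DMSO; tunicamycin 10 µg/mL for 2 or 24 h as positive control. Lysis in Tris/NaCl/Triton/SDS buffer with sonication; 30 µg protein on 10% gels, transferred to PVDF, GRP78 probed, fluorescence imaging.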

[9] = biological target: Eukaryotic translation initiation factor 2 subunit 1 (Homo sapiens) (UniProt P05198); experiment: Induction of EIF2alpha phosphorylation in human A172 cells at 20 uM measured after 2 hrs by Western blot analysis; type: cell-based
A 172 [10] = experiment: Induction of endoplasmic reticulum stress in human A172 cells assessed as increase in GRP78 expression at 20 uM measured after 24 hrs by Western blot analysis; type: functional, cell-based
A 172 [11] = experiment: Antimigratory activity against human A172 cells assessed as reduction in cell migration towards wound area at 10 uM measured after 24 hrs by Giemsa staining based microscopic analysis; type: functional
How it was run: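 A172 cells plated at 50,000 cells/well, incubated overnight at 37 °C, 5% CO2, then held 24 h in serum-free DMEM. A scratch was made, compounds were added, and cells grew 24 h until DMSO-control wells closed. Cells were Giemsa-stained and imaged at 10X.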

A 172 [12] = experiment: Effect on PDI expression in human A172 cells at 20 uM measured after 24 hrs by Western blot analysis; type: functional, cell-based
U-87 MG [13] = experiment: Effect on MMP2 expression in human U87MG cells at 10 uM measured after 24 hrs by Western blot analysis; type: functional, cell-based; conditions: U-87MG ATCC
[14] = biological target: Focal adhesion kinase 1 (Homo sapiens) (UniProt Q05397); experiment: Effect on FAK phosphorylation in human U87MG cells at 10 uM measured after 24 hrs by Western blot analysis; type: cell-based
[15] = test system: Protein disulfide-isomerase (Homo sapiens), P07237 [H256A]; experiment: Inhibition of recombinant human N-terminal His-tagged PDI H256A mutant expressed in Escherichia coli BL21 (DE3) pLysS at 10 uM assessed as reduction in enzyme-mediated bovine insulin aggregation
How it was run: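 Insulin reductase assay against H256A PDI: 0.4 μM enzyme preincubated with compounds at 10 μM for 1 h at 37 °C in 100 mM sodium phosphate, 2 mM EDTA, 8 μM DTT, pH 7.0. Then 500 μM DTT and 130 μM bovine insulin added; aggregation read at 620 nm at room temperature. Activity % from OD change at 0 and 80 min, relative to PDI and DTT-only controls; three experiments.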

[16] = biological target: T1, Protein disulfide-isomerase; experiment: Inhibition of recombinant human N-terminal His-tagged PDI expressed in Escherichia coli BL21 (DE3) pLysS at 100 uM measured after 1 hr by ANS dye based fluorescence spectra analysis
How it was run: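 ANS spectral scan: PDI incubated with 100 μM compounds or matching DMSO in TBS for 1 h at 37 °C. ANS then added and incubated 20 min at 25 °C in the dark. Fluorescence spectrum recorded with excitation 370 nm, emission 400–700 nm.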
Target sequence in this assay (P07237 18-508 limits assumed): as the sequence (P07237 18-508 limits assumed) above

[17] = biological target: T1, Protein disulfide-isomerase; experiment: Inhibition of recombinant human N-terminal His-tagged PDI expressed in Escherichia coli BL21 (DE3) pLysS assessed as reduction in enzyme-mediated bovine insulin aggregation at 40 uM measured after 1 hr in presence of 5 mM NAC
How it was run: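 Compounds pretreated with NAC for 30 min at 37 °C, then added to the insulin reductase assay at final 40 μM compound with 0, 1, 2 or 5 mM NAC. The assay uses 0.4 μM PDI preincubated 1 h at 37 °C, then DTT and bovine insulin, read at 620 nm, with % activity at 80 min.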
Target sequence in this assay (P07237 18-508 limits assumed): as above

A 172 [18] = experiment: Antimigratory activity against human A172 cells at 30 uM measured after 4 hrs by Giemsa staining based transwell migration assay; type: functional, cell-based
How it was run: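 A172 cells (1 x 10^5) were treated with compound and seeded into inserts with 8.0 μm PET membrane in serum-free medium. DMEM with 10% FBS was in the lower well; wells without FBS served as control. After 4 h, migrated cells were Giemsa-stained and imaged at 10X, 5 fields per well.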

U-87 MG [19] = experiment: Down regulation of MMP9 expression in human U87MG cells at 10 uM measured after 24 hrs by Western blot analysis; type: functional, cell-based; conditions: U-87MG ATCC

Chain of Protein disulfide-isomerase (Homo sapiens), P07237 [H256A] (P07237 whole entry H256A): as the sequence (P07237 whole entry) above, with H256A counted along it
Chain of Eukaryotic translation initiation factor 2 subunit 1 (Homo sapiens) (P05198 whole entry): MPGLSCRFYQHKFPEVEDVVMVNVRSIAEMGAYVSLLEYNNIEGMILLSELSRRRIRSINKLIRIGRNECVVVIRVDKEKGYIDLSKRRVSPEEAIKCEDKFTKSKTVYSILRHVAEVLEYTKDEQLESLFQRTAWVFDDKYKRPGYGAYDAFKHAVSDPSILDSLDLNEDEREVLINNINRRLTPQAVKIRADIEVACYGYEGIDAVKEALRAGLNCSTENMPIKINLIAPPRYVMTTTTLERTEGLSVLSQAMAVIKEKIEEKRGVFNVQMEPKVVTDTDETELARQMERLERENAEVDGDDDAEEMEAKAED
Chain of Focal adhesion kinase 1 (Homo sapiens) (Q05397 2-1052 limits assumed): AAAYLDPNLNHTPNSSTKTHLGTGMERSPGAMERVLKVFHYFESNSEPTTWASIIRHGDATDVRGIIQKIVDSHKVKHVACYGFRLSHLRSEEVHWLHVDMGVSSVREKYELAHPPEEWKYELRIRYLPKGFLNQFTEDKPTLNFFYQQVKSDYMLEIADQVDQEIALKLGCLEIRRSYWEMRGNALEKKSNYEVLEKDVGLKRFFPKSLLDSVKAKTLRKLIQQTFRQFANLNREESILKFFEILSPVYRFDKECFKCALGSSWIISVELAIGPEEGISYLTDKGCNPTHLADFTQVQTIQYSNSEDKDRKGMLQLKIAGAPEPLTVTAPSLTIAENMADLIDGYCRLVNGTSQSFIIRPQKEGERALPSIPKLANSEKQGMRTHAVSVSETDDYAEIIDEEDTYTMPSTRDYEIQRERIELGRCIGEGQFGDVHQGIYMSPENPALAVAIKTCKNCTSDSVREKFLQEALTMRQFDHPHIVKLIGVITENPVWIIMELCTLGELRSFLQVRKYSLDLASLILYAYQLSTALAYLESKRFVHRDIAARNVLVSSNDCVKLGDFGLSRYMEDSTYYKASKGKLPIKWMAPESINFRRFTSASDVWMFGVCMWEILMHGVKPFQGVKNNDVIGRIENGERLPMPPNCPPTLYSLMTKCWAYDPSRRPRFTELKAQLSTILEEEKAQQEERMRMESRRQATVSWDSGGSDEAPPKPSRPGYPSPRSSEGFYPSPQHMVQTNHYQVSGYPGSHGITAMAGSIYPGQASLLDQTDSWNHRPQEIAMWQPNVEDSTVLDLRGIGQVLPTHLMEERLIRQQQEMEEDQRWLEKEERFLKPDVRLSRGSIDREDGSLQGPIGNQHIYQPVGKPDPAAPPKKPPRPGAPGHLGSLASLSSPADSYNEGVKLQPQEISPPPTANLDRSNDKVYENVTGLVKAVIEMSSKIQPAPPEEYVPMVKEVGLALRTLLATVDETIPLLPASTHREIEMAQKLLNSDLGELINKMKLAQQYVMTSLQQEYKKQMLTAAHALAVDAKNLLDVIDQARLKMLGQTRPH

Row | SMILES | pIC50 [1] | pIC50 (U-87 MG [2]) | ΔTm [3] [°C] | Activity [4] | Activity [5] | Kd [6] | Activity [7] | Activity (U-87 MG [8]) | Activity [9] | Activity (A 172 [10]) | Activity (A 172 [11]) | Activity (A 172 [12]) | Activity (U-87 MG [13]) | Activity [14] | inhibition [15] | inhibition [16] | inhibition [17] | pKd ([6]; read-out: Kd) | Activity (A 172 [18]) | Activity (U-87 MG [19])
1 | COC(=O)c1cccc(/C=C/C(=O)c2cccc(O)c2)c1 | 6.92 | 4.78 | 1.86 | Dose-dependent effect | Active | Nd(Insoluble) | Active | Active | Active | Active | Active | inactive | inactive | inactive | inactive | Active | inactive |  |  | 
2 | N#Cc1cccc(/C=C/C(=O)c2ccc(O)cc2)c1 |  | 4.97 to 4.99 | 2.85 |  | inactive |  | Active | Active | Active | Active | Active | inactive | inactive | inactive | inactive | Active | Active | 5.04 | Active | 
3 | O=C(/C=C/c1ccc(-c2cccnc2)cc1)c1cccc(O)c1 | 6.46 | 4.97 | 2.83 | Dose-dependent effect | Active |  | Active | Active | Active | Active | Active | inactive | inactive | inactive | inactive | Active | Active |  |  | Active
4 | CCCCCN(CCCCC)S(=O)(=O)c1ccc(C(=O)/C=C/c2cccc(O)c2)cc1 | 6.09 | 4.82 | 3.58 | Dose-dependent effect | Active | Nd(Insoluble) | Active | Active | Active | Active | Active | inactive | inactive | inactive | Active | Active | inactive |  | Active | Active
5 | CCCCCN(CCCCC)S(=O)(=O)c1ccc(C(=O)/C=C/c2cccc(C#N)c2)cc1 | 6.80 | 5.25 | 0.52 |  |  |  | Active | Active | Active | Active | Active | inactive | inactive | inactive | inactive |  |  |  | Active | Active
